Results on 96 compounds are retold here after ChEMBL document CHEMBL4513216, “Probing the Open Global Health Chemical Diversity Library for Multistage-Active Starting Points for Next-Generation Antimalarials” (ACS Infect Dis, 2020).

This data set is described as follows: Toxicity liver stage against HepG2, at 10uM. The data set is classed as cell-based. On the set-up: test concentration 10 uM, cell line HepG2-A16-CD81EGFP. Particulars: human, HepG2-A16-CD81EGFP cells; read-out: INHIBITION
The essentials: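 Uninfected HepG2-A16-CD81EGFP cells, 3 × 10^3 per well, 1536-well, plated on prespotted compound at 10 μM final, parasite-free screening media added to match infected plates; puromycin 10 μM positive, DMSO 0.5% negative; run in parallel with 48 h PbLuc assay at 37 °C, 5% CO2; viability by CellTiter-Glo luminescence, normalized to controls.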
Regarding `COc1ccc(C(=O)C2CCCN(Cc3ccon3)C2)c(OC)c1` (stereo unspecified), the cytotoxicity at 10 µM was -4.46%.

For `Cc1ccc(CNC[C@H]2Cn3cc(-c4ccccc4)nc3CO2)cc1`, the cytotoxicity at 10 µM was -9.43%.

As for `CCOCCCNC(=O)C1(C)CCC(=O)N1Cc1ccccc1F` (stereo unspecified), the cytotoxicity at 10 µM was -5.57%.

Take `CCN(CC)CCNC(=O)CCc1c(C)nn(-c2cccc(Cl)c2)c1C`: the cytotoxicity at 10 µM is -5.34%.

In the case of `CC(C)CC(=O)N1CC(=O)N(Cc2ccco2)CC(O)C1` (stereo unspecified), the cytotoxicity at 10 µM is -8.23%.

`COc1c(C(N)=O)cn(C)c1-c1nc2cc(NC(C)=O)ccc2n1C`: the cytotoxicity at 10 µM was -46.5%.

For `CN1C(=O)COc2ccc(C(=O)Cn3cnc4ccsc4c3=O)cc21`, the cytotoxicity at 10 µM is 8.69%.

On to `CC(C)n1cc(C(=O)NCCN(C)C)c2n[nH]c(=O)c-2c1`, for which the cytotoxicity at 10 µM worked out at 9.06%.

`Cn1nc(COCC2CC2)c2c1CCN(C(=O)c1ccno1)C2`: the cytotoxicity at 10 µM is 6.8%.

Turning to `CNC(=O)[C@H]1CC[C@@H]2[C@@H](CCN2c2ncccn2)O1`, the cytotoxicity at 10 µM is 6.25%.

On to `O=S(=O)(C1CC1)N1CC[C@]2(C[C@@H](OCC3CCOCC3)CO2)C1`, for which the cytotoxicity at 10 µM amounted to 8.13%.

For the compound `COC[C@@]12CCO[C@@H]1CCN(C(=O)Cc1ccc(C)cc1)C2`, the cytotoxicity at 10 µM is 1.47%.

Consider `Oc1nnc(-c2cccs2)c2sc(N3CCCC3)nc12`, for which the cytotoxicity at 10 µM is -2.73%.

Regarding `COC(=O)c1c(Cl)c(C2CC2)nc2onc(C)c12`, the cytotoxicity at 10 µM amounted to 10.1%.

As for `COc1cc([C@@H]2N[C@H](c3nccs3)Cc3ccsc32)cc(OC)c1OC`, the cytotoxicity at 10 µM turned out to be 8.71%.

In the case of `CC(=O)N1CCCC(c2cnc(-c3c(C)nn(C)c3C)cn2)C1` (stereo unspecified), the cytotoxicity at 10 µM came to 1.95%.

In the case of `O=C(Nc1c(N2CCCC2)cccc1N1CCCC1)c1cnccn1`, the cytotoxicity at 10 µM is -50.9%.

Turning to `CC(C)c1nc2n(n1)CC(Nc1ncnc3c1CCC3)CC2` (stereo unspecified), the cytotoxicity at 10 µM is -49.1%.

With `CC(C#N)CN(C)Cc1cc(Cl)cc2cccnc12` (stereo unspecified), the cytotoxicity at 10 µM is -48.5%.

Consider `Cc1ccc(C2CCCN2Cc2nc(-c3ccco3)no2)cc1` (stereo unspecified), for which the cytotoxicity at 10 µM was 26.1%.

Consider `Cc1nnc2n1CCN(Cc1nc3ccccc3o1)C2`, for which the cytotoxicity at 10 µM is -6.48%.

`N#CC1(NC(=O)Cc2cc(Cl)c3c(c2)OCCO3)CCC1`: the cytotoxicity at 10 µM was -8.05%.

Turning to `Cn1ccnc1CCNS(=O)(=O)c1ccc(Br)cc1`, the cytotoxicity at 10 µM stood at 3.32%.

Take `O=C(NCCOc1ccccc1)c1ccc2c(c1)C(=O)NC2=O`: the cytotoxicity at 10 µM was 4.98%.

Take `O=C(CNc1ccccc1Cl)Nc1cc(-n2cnnn2)ccc1F`: the cytotoxicity at 10 µM was -4.38%.

Take `Cc1cccc(CNc2cncc(-n3cccn3)n2)c1`: the cytotoxicity at 10 µM was -7.09%.

Take `Cc1ccc(C(=O)NCCCS(C)(=O)=O)c(=O)[nH]1`: the cytotoxicity at 10 µM is -7.6%.

In the case of `CCCn1nc2c(cc1=O)CN(Cc1cc(C)no1)CC2`, the cytotoxicity at 10 µM is -11.6%.

As to `Cc1noc(CN(Cc2cccs2)C2CC2)n1`, the cytotoxicity at 10 µM is -0.243%.

Take `CNC(=O)NC(C)c1nc(-c2ccc(Br)cc2)no1` (stereo unspecified): the cytotoxicity at 10 µM was 7.71%.

In the case of `CN(Cc1cnn(C)c1)C(=O)CN1CCCC1Cn1cncn1` (stereo unspecified), the cytotoxicity at 10 µM came out at 12.6%.

Consider `N#Cc1cccc(CNc2cc(CO)ccc2Cl)c1`, for which the cytotoxicity at 10 µM was 11.5%.

`CN(C)C(=O)Cc1nc(CN2CCCC2Cn2cccn2)cs1` (stereo unspecified): the cytotoxicity at 10 µM was found to be 4.79%.

In the case of `O=C(CCc1ccc(Cl)cc1)NC1CCN(c2cccc(F)c2)CC1`, the cytotoxicity at 10 µM was -5.99%.

As to `Cn1cc(NC(=O)NCc2ccoc2)ccc1=O`, the cytotoxicity at 10 µM was 4.14%.

On to `CSCC(=O)N(C)Cc1ccccc1`, for which the cytotoxicity at 10 µM was -2.34%.

For the compound `Fc1ccc(NCc2nnsc2Cl)c(OC(F)F)c1`, the cytotoxicity at 10 µM turned out to be 0.811%.

In the case of `CCc1nc(C)ncc1C(=O)N1CCN(CC)c2ccccc21`, the cytotoxicity at 10 µM is -10.1%.

Consider `CCCN(CC1CC1)S(=O)(=O)c1ccc(NC(C)=O)cc1`, for which the cytotoxicity at 10 µM amounted to 9.35%.

Consider `CN(C)C(=O)CCNC(=O)NCc1ccc(Br)cc1Cl`, for which the cytotoxicity at 10 µM came to 2.96%.

For the compound `Cc1cc(C)n(-c2ccc(C(C)NS(=O)(=O)CCCS(C)(=O)=O)cc2)n1` (stereo unspecified), the cytotoxicity at 10 µM amounted to 7.04%.

Consider `Cc1ccccc1C(C)CC(=O)N1CC[C@H](O)C1` (stereo partly specified), for which the cytotoxicity at 10 µM was -49.7%.

`CN(C)C1CCN(C(=O)CCc2cc(Br)cs2)CC1`: the cytotoxicity at 10 µM is -18%.

Take `CCc1nc(CNCC2(C(N)=O)CCOCC2)cs1`: the cytotoxicity at 10 µM is -3.97%.

On to `Cn1cc(C(=O)N2C[C@@H]3CN(S(C)(=O)=O)CCO[C@@H]3C2)cn1`, for which the cytotoxicity at 10 µM was found to be 8.9%.

For the compound `Cc1cc(C(=O)NC2CCc3c(ccc(=O)n3CCN(C)C)C2)no1` (stereo unspecified), the cytotoxicity at 10 µM was -0.58%.

For `Cc1csc(CN2CCC3(CC2)COC(COc2ccccn2)C3)n1` (stereo unspecified), the cytotoxicity at 10 µM is -113%.

With `COCC(=O)NCc1cc(=O)n2c(n1)CN(Cc1ccco1)CCC2`, the cytotoxicity at 10 µM was -89.3%.

As for `Cc1ccccc1C(=O)N1CC[C@@H]2CN(c3ncccn3)CCO[C@@H]2C1`, the cytotoxicity at 10 µM is -72.4%.

In the case of `CCOCC1CN(CC2CC2)Cc2cnn(C)c21` (stereo unspecified), the cytotoxicity at 10 µM was -90.4%.

Regarding `CN(Cc1cccnc1)CC1CNCc2nccn2C1` (stereo unspecified), the cytotoxicity at 10 µM was -77.2%.

`CCS(=O)(=O)N1CCn2cc(CN(C)Cc3ccco3)nc2C1`: the cytotoxicity at 10 µM is -74.4%.

With `COCCC(=O)N1CC2(CCN(Cc3ccncc3)CC2)C1`, the cytotoxicity at 10 µM was -66.6%.

In the case of `C[C@H]1CN(C(=O)c2cscn2)C[C@@]12CCN(c1ccsc1)C2=O`, the cytotoxicity at 10 µM is -80.7%.

Turning to `O=C1CC[C@@H]2[C@@H](CCN2C(=O)c2ccsc2)N1CC1CC1`, the cytotoxicity at 10 µM was -10.9%.

`CN(Cc1cc(C(C)(C)C)n[nH]1)Cc1c[nH]nc1-c1ccc(F)cc1`: the cytotoxicity at 10 µM is -4.83%.

As for `Cc1nc2c(C)cccc2cc1C(=O)N1CCC2(CCNCC2)CC1`, the cytotoxicity at 10 µM was -8.37%.

With `O=C(Cn1[nH]c2ccccc2c1=O)N1CCCC(CC2CC2)(C(=O)O)C1` (stereo unspecified), the cytotoxicity at 10 µM was 3.15%.

Turning to `CCCSc1ncc(CN2CCN(C)C(=O)C2C)cn1` (stereo unspecified), the cytotoxicity at 10 µM turned out to be 7.75%.

On to `Cc1nonc1CN1CC[C@@](O)(C2CCOCC2)[C@H](C)C1`, for which the cytotoxicity at 10 µM is 7.31%.

Take `CC(=O)c1cc(CC(=O)N2CCN(CCOc3ccccc3)CC2)cs1`: the cytotoxicity at 10 µM was -5.48%.

For the compound `CC1(C)CN(Cc2cc(C3CCCCC3)no2)CC[C@]1(C)O`, the cytotoxicity at 10 µM was -4.59%.

For `COCc1nc(Cn2ncn3cccc3c2=O)no1`, the cytotoxicity at 10 µM is -8.98%.

As for `CCN(CCO)C[C@@H]1CN(C(=O)c2sc3ccccc3c2C)C[C@@H]1CO`, the cytotoxicity at 10 µM is -10.6%.

Take `Cc1nccnc1N1C[C@H]2CN(C3CCOCC3)C[C@@]2(C(=O)O)C1`: the cytotoxicity at 10 µM is -6.93%.

As for `Cc1cc(N2CCC(CO)(CC3CCCCO3)CC2)c2ccccc2n1` (stereo unspecified), the cytotoxicity at 10 µM turned out to be 4.46%.

Take `CCn1c(CC2CCN(C(=O)C3CNCCO3)CC2)nn(C)c1=O` (stereo unspecified): the cytotoxicity at 10 µM is 2.14%.

For `CCC1(O)CCCN(c2nc(C(C)(C)C)nc3c2cnn3C)C1` (stereo unspecified), the cytotoxicity at 10 µM was -52.9%.

Consider `Cc1nsc(NC(=O)N2CCCCC2CCCO)n1` (stereo unspecified), for which the cytotoxicity at 10 µM was -46.3%.

Take `NC(=O)c1ccc(OCCCN2CCC3(CC2)OCCCC3O)cc1` (stereo unspecified): the cytotoxicity at 10 µM is -1.18%.

For the compound `CS(=O)(=O)NCC1CCCN(C(=O)COCC2CC2)C1` (stereo unspecified), the cytotoxicity at 10 µM was 4.28%.

Take `Cc1nn(C)c(C)c1C1CCCN1CC(=O)Nc1cccnc1` (stereo unspecified): the cytotoxicity at 10 µM is -31.7%.

Turning to `CC(C)c1nnc(CN2CCCC2Cn2cncn2)o1` (stereo unspecified), the cytotoxicity at 10 µM was -11.1%.

`O=C(c1cccn1Cc1cccs1)N1CCN(C(=O)C2CC2)CC1`: the cytotoxicity at 10 µM was -6.59%.

In the case of `COc1ccc(-n2ccc(C(=O)N3CCC(C(N)=O)C3)n2)cc1` (stereo unspecified), the cytotoxicity at 10 µM was -6.04%.

On to `COc1cccc(OCCNCc2c(C)nn(C)c2N(C)C)c1`, for which the cytotoxicity at 10 µM was 1.25%.

Turning to `CSCC[C@H](N)c1nnc(SCC(=O)Nc2ccc(Br)cc2)o1`, the cytotoxicity at 10 µM is -2.15%.

In the case of `O=C(Nc1ccccc1)C1=NOC2(CCNCC2)C1`, the cytotoxicity at 10 µM was 5.77%.

With `O=C(NCc1cccnc1)[C@H]1C[C@@H]2CCN(c3ccncn3)C[C@H]2O1`, the cytotoxicity at 10 µM turned out to be 7.95%.

`O=C(CN1CC(c2nc(C3CC3)no2)C1)NCC1CCCO1` (stereo unspecified): the cytotoxicity at 10 µM was -6.66%.

On to `Cc1nc(CN2C[C@@H]3CCCO[C@@H]3[C@H](NC(=O)CC3CC3)C2)cs1`, for which the cytotoxicity at 10 µM is 9.2%.

As for `O=C(c1cnccn1)N1CCN2C[C@H](Oc3cccc(F)c3)C[C@H]2C1`, the cytotoxicity at 10 µM was 11.7%.

For `Fc1cccc(CN2CCC3(CCN3c3ncccn3)C2)c1` (stereo unspecified), the cytotoxicity at 10 µM amounted to 15.3%.

Regarding `Cc1noc(C)c1CN1CC[C@H]2OCC[C@@]2(C(=O)N2CCOCC2)C1`, the cytotoxicity at 10 µM was -77.2%.

`CCn1ncc2c1C(COCC1CC1)N(Cc1c(C)noc1C)CC2` (stereo unspecified): the cytotoxicity at 10 µM turned out to be 12.3%.

As to `Cc1nnc(N2C[C@H](OCc3cccnc3)[C@H]3OCCC[C@H]32)s1`, the cytotoxicity at 10 µM stood at 10.8%.

As to `c1cc(CO[C@@H]2CN(Cc3ccoc3)[C@@H]3CCCO[C@@H]32)ccn1`, the cytotoxicity at 10 µM was -102%.

Consider `CN(C)C(=O)N1CCC(c2nc3ccc(N4CCCC4)cn3n2)CC1`, for which the cytotoxicity at 10 µM amounted to 3.16%.

With `Cn1nc(Cn2ccnc2)c2c1CN(C(=O)c1ccoc1)C2`, the cytotoxicity at 10 µM is -58.9%.

In the case of `CCN1C[C@@H]2CN(c3cc(OC)ncn3)CCC[C@]2(C(=O)O)C1`, the cytotoxicity at 10 µM was -2.58%.

As for `Cc1ccc(CC(=O)N2CC[C@@H]3CN(CCN(C)C)CCO[C@@H]3C2)cc1`, the cytotoxicity at 10 µM stood at 2.73%.

On to `O=C(c1cccnc1)N1CCn2nnc(COc3cccnc3)c2C1`, for which the cytotoxicity at 10 µM amounted to 3.34%.

Consider `CNC(=O)c1ccc(CN(C(C)C)C(C)C)o1`, for which the cytotoxicity at 10 µM is -1.88%.

`CCC(C)(C)NC(=O)c1ncn2c1CN(C)S(=O)(=O)c1ccccc1-2`: the cytotoxicity at 10 µM was -137%.

For `Cc1ncc2c(n1)CN(C=C1NN=C(c3occc3C)O1)CC2`, the cytotoxicity at 10 µM is -2.7%.

For the compound `O=C(c1ccc2c(c1)[nH]c(=O)n2C1CCC(O)CC1)N1CCOCC1` (stereo unspecified), the cytotoxicity at 10 µM was -41.4%.
